Measured values taken from ChEMBL document CHEMBL4130579, “Sulfur-Containing Aristoloxazines and Other Constituents of the Roots of Aristolochia orbicularis” (2017).
≈ marks a conversion by molar mass, not a printed value. Calls of active or inactive are those of the source. The rule behind the calls is not given here.

What was measured:
Candida albicans = assay: Antifungal activity against Candida albicans ATCC 10231 after 24 hrs by agar dilution method; format: functional
How it was run: (§1)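 Agar dilution on Sabouraud glucose agar with 2-fold dilutions from 128 to 0.5 μg/mL and final DMSO below 2% (v/v). Inocula were spotted with a 0.005 mL loop: C. albicans at 10^5 cells/mL and filamentous fungi at 10^6 spores/mL. Plates were incubated at 29 °C in duplicate, for 24 h (C. albicans, A. niger) or 72 h (dermatophytes).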

Staphylococcus aureus [1] = assay: Antibacterial activity against beta-lactamase producing methicillin-resistant Staphylococcus aureus ATCC 11632 after 24 hrs by broth microdilution method; format: functional; settings: ATCC 11632, 24 h
How it was run: (§2)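 Strains were kept on Mueller-Hinton agar at 4 °C and grown in MH broth at 37 °C for 18 h. Broth microdilution followed NCCLS, with serial dilutions over 0.125–128 μg/mL and an inoculum of 10^5 CFU/mL set by the 0.5 McFarland standard. Plates were incubated at 37 °C for 24 h, then p-iodonitrotetrazolium violet (0.5 mg/mL) was added. MIC was the lowest concentration without red colour.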

Salmonella typhi = assay: Antibacterial activity against Salmonella typhi ATCC 06539 at 128 ug/ml after 24 hrs by broth microdilution method; format: functional, organism-based; settings: Salmonella enterica subsp. enterica serovar Typhi
How it was run: (§3)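 Strains kept on Mueller-Hinton agar at 4 °C, grown in MH broth at 37 °C for 18 h before testing. NCCLS standard broth microdilution, serial dilution over 0.125−128 μg/mL. Inoculum set to 10^5 CFU/mL by 0.5 McFarland standard. Plates incubated at 37 °C for 24 h, then p-iodonitrotetrazolium violet (0.5 mg/mL) added. Red colour marks viable cells; growth at the top concentration scored.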

Staphylococcus aureus [2] = assay: Antibacterial activity against methicillin-resistant Staphylococcus aureus ATCC 43300 after 24 hrs by broth microdilution method; format: functional; settings: ATCC 43300, 24 h; how it was run: as §2
Staphylococcus aureus [3] = assay: Antibacterial activity against methicillin-sensitive Staphylococcus aureus ATCC 6358 after 24 hrs by broth microdilution method; format: functional; settings: ATCC 6358, 24 h; how it was run: as §2
[4] = tested on: Trichophyton mentagrophytes; assay: Antifungal activity against Trichophyton mentagrophytes ATCC 28185 after 72 hrs by agar dilution method; format: functional; settings: ATCC 28185, 72 h; how it was run: as §1
Escherichia coli = assay: Antibacterial activity against Escherichia coli ATCC 25922 at 128 ug/ml after 24 hrs by broth microdilution method; format: functional, organism-based; how it was run: as §3
Staphylococcus aureus [5] = assay: Antibacterial activity against methicillin-resistant Staphylococcus aureus ATCC 33591 after 24 hrs by broth microdilution method; format: functional; settings: ATCC 33591, 24 h; how it was run: as §2
Trichophyton rubrum = assay: Antifungal activity against Trichophyton rubrum ATCC 28188 after 72 hrs by agar dilution method; format: functional; settings: ATCC 28188, 72 h; how it was run: as §1
Aspergillus niger = assay: Antifungal activity against Aspergillus niger ATCC 10335 after 24 hrs by agar dilution method; format: functional; settings: ATCC 10335, 24 h; how it was run: as §1
Proteus mirabilis = assay: Antibacterial activity against Proteus mirabilis ATCC 43071 at 128 ug/ml after 24 hrs by broth microdilution method; format: functional, organism-based; how it was run: as §3

Compound | MIC (Candida albicans) [µg/mL] | MIC (Staphylococcus aureus [1]) [µg/mL] | Activity (Salmonella typhi) | MIC (Candida albicans; ATCC 10231, 24 h) [µg/mL] | MIC (Staphylococcus aureus [2]) [µg/mL] | MIC (Staphylococcus aureus [3]) [µg/mL] | MIC [4] [µg/mL] | Activity (Escherichia coli) | MIC (Staphylococcus aureus [5]) [µg/mL] | MIC (Trichophyton rubrum) [µg/mL] | MIC (Aspergillus niger) [µg/mL] | Activity (Proteus mirabilis)
NYSTATIN | 8 | – | – | – | – | – | – | – | – | – | – | –
COc1cc2c(=O)onc3c2c(c1OC)-c1cccc(OC)c1[C@@H]3SCC(N)=O | – | 0.25 (≈ 0.603 µM) | inactive | 25 (≈ 60.3 µM) | 0.25 (≈ 0.603 µM) | 0.5 (≈ 1.21 µM) | 1 (≈ 2.41 µM) | inactive | 0.25 (≈ 0.603 µM) | 1 (≈ 2.41 µM) | 25 (≈ 60.3 µM) | inactive
O=C(N[C@H](CO)[C@H](O)c1ccc([N+](=O)[O-])cc1)C(Cl)Cl [CHLORAMPHENICOL] | – | 2 (≈ 6.19 µM) | – | – | 2 (≈ 6.19 µM) | 1 (≈ 3.09 µM) | – | – | 2 (≈ 6.19 µM) | – | – | –
Cc1onc(-c2ccccc2)c1C(=O)N[C@@H]1C(=O)N2[C@@H]1SC(C)(C)[C@@H]2C(=O)O [OXACILLIN] | – | 32 (≈ 79.7 µM) | – | – | 128 (≈ 319 µM) | 2 (≈ 4.98 µM) | – | – | 128 (≈ 319 µM) | – | – | –
CC1(C)S[C@@H]2[C@H](NC(=O)[C@H](N)c3ccccc3)C(=O)N2[C@H]1C(=O)O [AMPICILLIN] | – | 64 (≈ 183 µM) | – | – | 128 (≈ 366 µM) | 2 (≈ 5.72 µM) | – | – | 128 (≈ 366 µM) | – | – | –
Clc1ccc(COC(Cn2ccnc2)c2ccc(Cl)cc2Cl)c(Cl)c1 (configuration not stated) [MICONAZOLE] | – | – | – | – | – | – | 2 (≈ 4.81 µM) | – | – | 2 (≈ 4.81 µM) | 16 (≈ 38.4 µM) | –
